Experimental data from article PMC5653211 (Journal of medicinal chemistry, 2017).

What was measured:
[1] = target: human heteromeric nicotinic receptor α4β2 (Homo sapiens, UniProt P17787+P43681); type: cell-based
[2] = target: ganglionic α3β4 human nAChR (Homo sapiens, UniProt P30926+P32297); experiment: Activation and ACh competition at ganglionic α3β4 nAChR, oocyte voltage clamp; type: cell-based
muscle type human nAChR = muscle type human nAChR (Homo sapiens, UniProt P02708+Q07001); experiment: Activation and ACh competition at muscle type nAChR, oocyte voltage clamp; type: cell-based
α7 nAChR [3] = target: T1, α7 nAChR (Homo sapiens, UniProt P36544); experiment: PAM-potentiated α7 responses, co-application with 10 µM 1; type: cell-based; conditions: for Potentiation by 1: co-applied with 10 µM 1
Procedure, shortened: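 Human α7 nAChR in Xenopus laevis oocytes, two-electrode voltage clamp. Test compound at 10, 30 or 100 µM co-applied with 10 µM positive allosteric modulator. Net charge normalized to 60 µM ACh controls in the same cells; at least four cells (± S.E.M.). Desensitization: 60 µM ACh responses recorded before and after test compound application, 210 s traces, averaged over 8 cells and normalized to pre-application ACh controls.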

α7 nAChR [4] = target: T1, α7 nAChR; type: cell-based; conditions: for α7 activation / partial agonism: compound applied alone; for Response when applied alone, of the control ACh response: concentrations of Figure 4, 60 µM ACh control
Procedure, shortened: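 Two-electrode voltage clamp on Xenopus laevis oocytes expressing human α7 nAChR. Test compound applied alone at 10, 30, 100, 300 µM and 1 mM; one comparator was tested only up to 300 µM. Response taken as net charge normalized to 60 µM ACh applied alone.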

[5] = Hydrolytic stability in water and Ringer's buffer by 1H-NMR; type: physicochemical; conditions: water, room temperature (~ 25 °C), 3 h, 19 h and up to 60 days
α7 nAChR [6] = target: T1, α7 nAChR; experiment: Inhibition of α7 ACh-evoked responses, co-application with 60 µM ACh; type: cell-based; conditions: range 0.3–100 µM; co-applied with 60 µM ACh
Procedure, shortened: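 Xenopus laevis oocytes expressing human α7 nAChR, two-electrode voltage clamp. Test compound co-applied with 60 µM ACh at 0.3, 1, 3, 10, 30, 100 […] µM. Net charge normalized to responses to 60 µM ACh applied alone. Each point is the mean of at least four cells (± S.E.M.); IC50 values come from the inhibition concentration-response curve.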

Q: What does the source list for `CC[S+]1CCN(c2ccccc2)CC1.O=S(=O)([O-])C(F)(F)F` [compound 7, 1-ethyl-4-phenylthiomorpholin-1-ium trifluoromethane sulfonate]?
A: Agonism [1]: failed to show agonism; Activation ([2]; 30 µM compound): failed to produce measureable activation; Antagonism ([2]; co-application with 100 µM ACh): weak antagonism; Activation (muscle type human nAChR; 30 µM compound): failed to produce measureable activation; Antagonism (muscle type human nAChR; co-application with 30 µM ACh): weak antagonism; PAM response enhancement compared to the parent compound 4 (α7 nAChR [3]): 4 fold; Reversibility of desensitization (α7 nAChR [3]; 100 µM 7 for 30s, then 10 µM PNU120596, subsequent 60 µM ACh response): readily reversible; Potentiated response relative to the response to compound applied alone (α7 nAChR [3]; coapplication with 10 µM 1): 2–3 orders of magnitude; Response compared to the control ACh response (α7 nAChR [3]; coapplication with 10 µM 1, over 10-100 µM compound): 3 to 25 fold; α7 activation / partial agonism (α7 nAChR [4]): virtually no activation; Response when applied alone, of the control ACh response (α7 nAChR [4]): less than 10%; Hydrolytic stability, 1H-NMR spectra vs time zero [5]: no differences in the spectra

Q: What does the source list for `CC[N+]1(CC)CCN(c2ccccc2)CC1` [compound 4, N,N-diethyl-N’-phenylpiperazine, reference compound]?
A: Potentiated responses relative to the corresponding ones for 7 (α7 nAChR [3]; at 10, 30, and 100 µM + 10 µM 1): half or less; Potentiation by 1 (α7 nAChR [3]): modest potentiation; Response when applied alone, of the control ACh response (α7 nAChR [4]): less than 10%

Q: Which “Potentiation by 1” value (α7 nAChR [3]) does the source give for `CCN1CCN(c2ccccc2)CC1` [compound 5, N-phenyl N’-ethyl piperazine] here?
A: failed to show significant potentiated responses

Q: And the “α7 activation / partial agonism” value (α7 nAChR [4])?
A: no activation

Q: And the “Response when applied alone, of the control ACh response” value (α7 nAChR [4])?
A: less than 10%

Q: And the “Inhibition of α7 ACh responses” value (α7 nAChR [6])?
A: lacked the ability to inhibit
